From ChEMBL document CHEMBL2375348, “Aminopropylindenes derived from Grundmann's ketone as a novel chemotype of oxidosqualene cyclase inhibitors” (Eur J Med Chem, 2013)

Assays:
Lanosterol synthase [1] = target: T1, Lanosterol synthase (Homo sapiens, UniProt P48449); test: Inhibition of human lanosterol synthase expressed in Saccharomyces cerevisiae SMY8[pSOB1.1] using [14C]-(3S)-2,3-oxidosqualene as substrate
T1 sequence (P48449 whole entry): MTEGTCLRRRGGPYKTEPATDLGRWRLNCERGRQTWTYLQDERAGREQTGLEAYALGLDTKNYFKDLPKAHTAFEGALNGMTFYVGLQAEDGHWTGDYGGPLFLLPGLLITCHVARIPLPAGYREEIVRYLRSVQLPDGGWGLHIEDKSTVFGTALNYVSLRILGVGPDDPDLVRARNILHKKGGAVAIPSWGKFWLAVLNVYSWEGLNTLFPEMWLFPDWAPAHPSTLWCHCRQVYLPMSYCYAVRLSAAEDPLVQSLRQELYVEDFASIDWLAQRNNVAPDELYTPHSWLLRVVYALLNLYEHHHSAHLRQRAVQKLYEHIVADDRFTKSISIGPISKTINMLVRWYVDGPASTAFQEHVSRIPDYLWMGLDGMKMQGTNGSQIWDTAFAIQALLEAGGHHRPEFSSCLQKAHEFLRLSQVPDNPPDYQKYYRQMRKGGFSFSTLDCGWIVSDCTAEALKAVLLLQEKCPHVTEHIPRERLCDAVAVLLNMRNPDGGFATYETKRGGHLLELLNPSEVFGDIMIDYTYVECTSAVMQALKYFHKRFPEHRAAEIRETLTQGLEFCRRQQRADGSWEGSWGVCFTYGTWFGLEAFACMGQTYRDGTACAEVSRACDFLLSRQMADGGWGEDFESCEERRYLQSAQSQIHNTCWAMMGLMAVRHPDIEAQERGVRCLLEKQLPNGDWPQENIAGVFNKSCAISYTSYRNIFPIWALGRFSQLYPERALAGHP

Cycloartenol synthase = Cycloartenol synthase (Arabidopsis thaliana, UniProt P38605); test: Inhibition of Arabidopsis thaliana cycloartenol synthase expressed in Saccharomyces cerevisiae SMY8[pSM60.21] using [14C]-(3S)-2,3-oxidosqualene as substrate
In short: (§1)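 ERG7-deficient hem1 yeast SMY8 strains were grown aerobically at 30 °C in YPD with hemin and ergosterol, then induced in YPG with hemin (plus ergosterol for A. thaliana). Lyticase/Potter homogenates were incubated with [14C]-(3S)-2,3-oxidosqualene (1000 cpm) at increasing inhibitor levels. Reactions were stopped with KOH/MeOH and saponified at 80 °C for 30 min; extracted conversion was read by TLC radioscan. IC50 came from nonlinear regression; two experiments, each in duplicate.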

HL-60 [2] = test: Cytotoxicity against human HL60 cells after 24 hrs by MTT assay; format: cell-based; settings: HL-60, 24 h
Lanosterol synthase ERG7 = target: T2, Lanosterol synthase ERG7 (Saccharomyces cerevisiae S288c, UniProt P38604); test: Inhibition of wild type yeast lanosterol synthase expressed in Saccharomyces cerevisiae SMY8[pSM61.21] using [14C]-(3S)-2,3-oxidosqualene as substrate; in short: as §1
T2 sequence (P38604 whole entry): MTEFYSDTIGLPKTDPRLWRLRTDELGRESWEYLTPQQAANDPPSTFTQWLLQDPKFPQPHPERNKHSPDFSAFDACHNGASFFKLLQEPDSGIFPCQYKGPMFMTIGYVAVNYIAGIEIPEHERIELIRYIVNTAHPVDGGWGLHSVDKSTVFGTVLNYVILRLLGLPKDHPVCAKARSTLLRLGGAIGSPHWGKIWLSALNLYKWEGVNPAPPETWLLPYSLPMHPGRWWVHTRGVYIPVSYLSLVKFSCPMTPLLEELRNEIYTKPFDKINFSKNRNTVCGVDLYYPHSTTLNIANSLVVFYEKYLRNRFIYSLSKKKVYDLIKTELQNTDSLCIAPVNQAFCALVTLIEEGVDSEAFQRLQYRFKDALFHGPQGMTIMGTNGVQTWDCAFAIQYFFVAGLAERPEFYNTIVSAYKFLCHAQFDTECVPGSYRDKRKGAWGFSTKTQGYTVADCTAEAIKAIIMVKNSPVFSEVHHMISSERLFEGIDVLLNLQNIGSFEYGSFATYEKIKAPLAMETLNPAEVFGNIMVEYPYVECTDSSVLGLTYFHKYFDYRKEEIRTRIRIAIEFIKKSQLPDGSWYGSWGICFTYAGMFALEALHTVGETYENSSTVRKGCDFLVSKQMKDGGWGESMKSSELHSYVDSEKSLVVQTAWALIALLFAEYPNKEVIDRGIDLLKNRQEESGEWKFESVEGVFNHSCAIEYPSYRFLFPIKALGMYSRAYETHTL

Lanosterol synthase [3] = target: T3, Lanosterol synthase (Pneumocystis carinii, UniProt Q96WJ0); test: Inhibition of Pneumocystis carinii lanosterol synthase expressed in Saccharomyces cerevisiae SMY8[pBJ4.21] using [14C]-(3S)-2,3-oxidosqualene as substrate; in short: as §1
T3 sequence (Q96WJ0 whole entry): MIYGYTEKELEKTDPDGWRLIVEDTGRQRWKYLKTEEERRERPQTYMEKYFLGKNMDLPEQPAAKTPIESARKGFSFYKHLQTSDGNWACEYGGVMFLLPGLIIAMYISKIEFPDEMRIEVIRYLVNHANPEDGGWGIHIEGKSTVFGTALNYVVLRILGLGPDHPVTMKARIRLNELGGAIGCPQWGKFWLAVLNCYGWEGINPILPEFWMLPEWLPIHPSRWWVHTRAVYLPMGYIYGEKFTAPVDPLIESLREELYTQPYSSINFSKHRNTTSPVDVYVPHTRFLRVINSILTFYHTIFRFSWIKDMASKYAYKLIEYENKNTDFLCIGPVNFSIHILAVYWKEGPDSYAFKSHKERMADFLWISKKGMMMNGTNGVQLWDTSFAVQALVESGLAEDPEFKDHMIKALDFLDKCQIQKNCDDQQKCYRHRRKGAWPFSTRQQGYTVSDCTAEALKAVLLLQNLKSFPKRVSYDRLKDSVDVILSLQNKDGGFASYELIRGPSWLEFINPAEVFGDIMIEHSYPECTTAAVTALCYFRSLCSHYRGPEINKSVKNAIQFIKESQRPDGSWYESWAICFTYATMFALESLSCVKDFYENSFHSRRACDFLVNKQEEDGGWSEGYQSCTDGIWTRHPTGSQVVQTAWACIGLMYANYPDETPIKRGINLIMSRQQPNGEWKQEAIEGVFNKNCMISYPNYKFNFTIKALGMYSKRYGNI

[4] = Inhibition of Trypanosoma cruzi lanosterol synthase expressed in Saccharomyces cerevisiae SMY8[pBJ1.21] using [14C]-(3S)-2,3-oxidosqualene as substrate; in short: as §1
HL-60 [5] = test: Inhibition of cholesterol biosynthesis in human HL60 cells at 1 uM; format: functional
In short: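 HL-60 cells were incubated with 2-13C-acetate and inhibitor at 1 μM, in triplicate. Newly made 13C-labelled cholesterol was separated from pre-existing unlabelled cholesterol by GC-MS. Decrease in cholesterol biosynthesis was expressed against untreated controls.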

Sequence of Cycloartenol synthase (P38605 whole entry): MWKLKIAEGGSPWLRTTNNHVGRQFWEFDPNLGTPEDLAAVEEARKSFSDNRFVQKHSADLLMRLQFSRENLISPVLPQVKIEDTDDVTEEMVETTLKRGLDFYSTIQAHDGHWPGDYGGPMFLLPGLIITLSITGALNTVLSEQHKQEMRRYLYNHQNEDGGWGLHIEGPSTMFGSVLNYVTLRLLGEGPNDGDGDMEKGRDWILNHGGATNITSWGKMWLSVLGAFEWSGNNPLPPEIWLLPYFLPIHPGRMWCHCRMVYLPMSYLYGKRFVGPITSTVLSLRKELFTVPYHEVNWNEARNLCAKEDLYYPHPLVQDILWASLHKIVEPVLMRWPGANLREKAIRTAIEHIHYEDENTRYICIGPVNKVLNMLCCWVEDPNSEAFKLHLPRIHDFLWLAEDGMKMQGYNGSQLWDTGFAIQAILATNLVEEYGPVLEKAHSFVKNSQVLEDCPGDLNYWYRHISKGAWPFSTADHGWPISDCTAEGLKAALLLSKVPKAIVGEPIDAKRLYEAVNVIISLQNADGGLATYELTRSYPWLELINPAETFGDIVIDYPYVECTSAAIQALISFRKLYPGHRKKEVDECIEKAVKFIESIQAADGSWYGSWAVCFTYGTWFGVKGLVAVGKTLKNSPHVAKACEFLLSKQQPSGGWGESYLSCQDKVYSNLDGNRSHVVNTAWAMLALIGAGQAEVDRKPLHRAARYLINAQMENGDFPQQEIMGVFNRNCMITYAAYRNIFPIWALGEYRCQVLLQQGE

| IC50 (Lanosterol synthase [1]) [µM] | IC50 (Cycloartenol synthase) [µM] | IC50 (Lanosterol synthase ERG7) [µM] | IC50 (Lanosterol synthase [3]) [µM] | SMILES | IC50 (HL-60 [2]) [µM] | IC50 [4] [µM] | inhibition at 1 µM (HL-60 [5]) [%] |
| --- | --- | --- | --- | --- | --- | --- | --- |
| 4.5 | 0.3 | 1.3 | 13 | CC(C)CCC[C@@H](C)[C@H]1CCC2=C(CCCN(C)C)CCC[C@@]21C | > 100 | 0.6 | > 90 |
| > 20 | 1.3 | 2.5 | 15 | CC(C)CCC[C@@H](C)[C@H]1CCC2=C(CCC[N+](C)(C)[O-])CCC[C@@]21C | 20 | 3 | – |
| > 20 | > 20 | > 20 | > 20 | CNCCCC1=C2CC[C@H]([C@H](C)CCCC(C)C)[C@@]2(C)CCC1 | > 100 | > 20 | – |
| 1 | 0.6 | 1.5 | 0.9 | C=CCN(C)CCCC1=C2CC[C@H]([C@H](C)CCCC(C)C)[C@@]2(C)CCC1 | > 100 | 0.8 | > 90 |

More lines, now with the values behind:

| SMILES | IC50 (Lanosterol synthase [1]) [µM] | IC50 (Cycloartenol synthase) [µM] | IC50 (Lanosterol synthase ERG7) [µM] | IC50 (Lanosterol synthase [3]) [µM] | IC50 (HL-60 [2]) [µM] | IC50 [4] [µM] | inhibition at 1 µM (HL-60 [5]) [%] |
| --- | --- | --- | --- | --- | --- | --- | --- |
| CC(C)CCC[C@@H](C)[C@H]1CCC2=C(CCCN3CCCCC3)CCC[C@@]21C | 11.9 | 0.5 | 2.1 | 17 | > 100 | > 20 | – |
| CN(C)Cc1ccc(C2CCC(N(C)C(=O)c3ccc(Cl)cc3)CC2)cc1 (configuration not stated) | – | – | – | – | > 50 | – | 60 |
| CC(C)CCC[C@@H](C)[C@H]1CCC2=C(CCC[n+]3ccccc3)CCC[C@@]21C | 12.5 | 0.2 | 4.2 | 11 | 3.5 | > 20 | – |
| C=CCN(C)CCCCCCOc1ccc(C(=O)c2ccc(Br)cc2)c(F)c1 | – | – | – | – | 8 | – | > 90 |
